From ChEMBL document CHEMBL2157910, “Structure-activity relationship studies of 4-benzyl-1H-pyrazol-3-yl β-d-glucopyranoside derivatives as potent and selective sodium glucose co-transporter 1 (SGLT1) inhibitors with therapeutic activity on postprandial hyperglycemia” (Bioorg Med Chem, 2012) come the findings set out here.

In brackets after ≈: the same amount, converted by molar mass.

One may read the IC50 as the concentration that inhibits the measured activity by half. One may read the solubility as the concentration that dissolves in the medium under given conditions.

Series [1] concerns the target T1, Sodium/glucose cotransporter 2 (Homo sapiens, UniProt P31639).
T1 sequence (P31639 whole entry): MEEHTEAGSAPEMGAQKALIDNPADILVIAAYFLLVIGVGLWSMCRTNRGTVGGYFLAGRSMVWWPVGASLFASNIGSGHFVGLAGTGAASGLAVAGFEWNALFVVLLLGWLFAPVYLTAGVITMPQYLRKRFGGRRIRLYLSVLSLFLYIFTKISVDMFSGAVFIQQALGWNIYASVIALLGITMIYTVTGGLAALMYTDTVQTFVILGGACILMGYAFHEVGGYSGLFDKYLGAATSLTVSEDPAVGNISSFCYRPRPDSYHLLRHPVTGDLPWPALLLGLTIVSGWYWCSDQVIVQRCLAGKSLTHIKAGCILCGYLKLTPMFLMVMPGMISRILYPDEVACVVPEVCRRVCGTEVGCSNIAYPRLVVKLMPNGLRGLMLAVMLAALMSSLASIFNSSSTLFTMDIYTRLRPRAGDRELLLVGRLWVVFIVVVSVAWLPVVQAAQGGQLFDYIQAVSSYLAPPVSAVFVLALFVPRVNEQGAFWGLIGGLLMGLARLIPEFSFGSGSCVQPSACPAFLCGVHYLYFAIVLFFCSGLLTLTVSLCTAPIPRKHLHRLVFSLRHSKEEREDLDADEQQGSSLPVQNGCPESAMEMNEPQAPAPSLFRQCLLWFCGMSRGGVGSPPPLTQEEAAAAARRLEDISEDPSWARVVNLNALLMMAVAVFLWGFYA
The experiment in a line: Inhibition of human SGLT2 expressed in COS7 cells assessed as reduction of [14C]-AMG uptake. The format is cell-based, COS-7.

Series [2] concerns the target T2, Sodium/glucose cotransporter 1 (Rattus norvegicus, UniProt P53790).
T2 sequence (P53790 whole entry): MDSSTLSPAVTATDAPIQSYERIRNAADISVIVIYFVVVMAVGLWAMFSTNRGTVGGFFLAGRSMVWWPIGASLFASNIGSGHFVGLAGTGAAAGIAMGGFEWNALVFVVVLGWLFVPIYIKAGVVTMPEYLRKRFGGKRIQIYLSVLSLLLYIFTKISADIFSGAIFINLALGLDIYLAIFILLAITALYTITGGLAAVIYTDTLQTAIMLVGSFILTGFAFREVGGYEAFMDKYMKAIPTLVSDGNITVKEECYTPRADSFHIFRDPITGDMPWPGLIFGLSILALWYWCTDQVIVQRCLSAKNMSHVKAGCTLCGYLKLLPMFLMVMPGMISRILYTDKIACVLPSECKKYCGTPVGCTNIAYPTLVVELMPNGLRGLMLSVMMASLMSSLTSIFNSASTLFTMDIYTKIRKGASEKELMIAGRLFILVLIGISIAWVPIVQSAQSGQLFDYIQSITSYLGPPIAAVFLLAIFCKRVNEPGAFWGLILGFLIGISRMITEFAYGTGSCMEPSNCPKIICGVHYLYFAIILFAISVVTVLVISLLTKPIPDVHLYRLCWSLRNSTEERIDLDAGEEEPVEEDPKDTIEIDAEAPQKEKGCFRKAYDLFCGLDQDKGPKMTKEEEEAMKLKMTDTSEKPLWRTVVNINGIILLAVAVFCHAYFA
The experiment in a line: Inhibition of rat SGLT1 expressed in COS7 cells assessed as reduction of [14C]-AMG uptake. The format is cell-based, COS-7.

Series [3] has as its target T3, Sodium/glucose cotransporter 2 (Rattus norvegicus, UniProt P53792).
T3 sequence (P53792 whole entry): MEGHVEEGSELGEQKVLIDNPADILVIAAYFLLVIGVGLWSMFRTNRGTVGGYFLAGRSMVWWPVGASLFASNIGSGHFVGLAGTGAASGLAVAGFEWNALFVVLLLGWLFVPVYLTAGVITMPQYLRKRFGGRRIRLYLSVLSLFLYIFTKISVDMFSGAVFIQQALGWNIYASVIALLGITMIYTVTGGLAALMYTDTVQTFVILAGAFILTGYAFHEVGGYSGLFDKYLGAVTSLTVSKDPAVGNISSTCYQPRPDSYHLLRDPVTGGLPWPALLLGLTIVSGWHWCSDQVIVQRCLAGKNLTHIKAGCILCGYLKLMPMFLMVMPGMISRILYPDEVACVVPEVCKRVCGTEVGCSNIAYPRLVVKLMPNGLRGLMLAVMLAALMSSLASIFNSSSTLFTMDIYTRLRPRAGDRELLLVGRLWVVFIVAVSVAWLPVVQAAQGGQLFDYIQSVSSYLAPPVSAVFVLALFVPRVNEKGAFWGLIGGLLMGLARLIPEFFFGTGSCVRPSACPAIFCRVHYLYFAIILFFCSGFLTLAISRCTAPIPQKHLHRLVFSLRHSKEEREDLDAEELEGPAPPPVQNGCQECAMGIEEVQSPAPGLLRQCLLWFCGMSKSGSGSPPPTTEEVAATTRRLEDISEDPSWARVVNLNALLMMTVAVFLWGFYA
The experiment in a line: Inhibition of rat SGLT2 expressed in COS7 cells assessed as reduction of [14C]-AMG uptake. The series is classed as cell-based, COS-7.

A short description of series [4]: Metabolic stability of the compound in rat intestinal microsomes assessed as compound remaining at 50 uM after 30 mins. The format is ADME, Intestine. Conditions: intestinal microsomes, read-out: Stability. The essentials:
(§1)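 50 µM final compound incubated at 37 °C with 0.8 mg/mL rat intestinal microsomes, 1 mg/mL NADPH, 50 mM ammonium acetate (pH 5.0) and 10 mM MgCl2. Levels measured by LC–MS at 0, 30 and 60 min; reported as % remaining relative to 0 min.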

A short description of series [5]: Metabolic stability of the compound in rat intestinal microsomes assessed as compound remaining at 50 uM after 60 mins. The format is ADME, Intestine. The settings on record: intestinal microsomes, read-out: Stability. The essentials: as §1
Series [6] can be described thus: Solubility of the compound in distilled water. The format is physicochemical. The essentials: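 Solubility measured in distilled water, with filtrate concentration quantified by HPLC.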
In series [7] the test system is Rattus norvegicus. The experiment in a line: Antihyperglycemic activity in po dosed Wistar rat streptozotocin-nicotinamide-induced diabetic model assessed as reduction of plasma glucose level after 1 hr by oral mixed carbohydrate tolerance test. The format is functional, organism-based. A digest of the protocol:
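Male Wistar rats (8 weeks) given nicotinamide 230 mg/kg i.p., then streptozotocin 85 mg/kg i.v. 15 min later; after 1 week, rats above 250 mg/dL plasma glucose at 1 h in a 2 g/kg glucose tolerance test were used. Overnight-fasted rats were dosed orally in 0.5% CMC, then immediately loaded with 2 g/kg starch/sucrose/lactose (6:3:1). Plasma glucose by glucose oxidase; n = 7; Dunnett's test versus vehicle.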

In series [8] the test system is Rattus norvegicus. The experiment in a line: Toxicity in Wistar rat streptozotocin-nicotinamide-induced diabetic model assessed as soft feces at 1 to 10 mg/kg, po. The settings on record: in vivo. The arrangement: dose 1-10 mg/kg, route oral. The series is classed as organism-based.
The test system of series [9] is Rattus norvegicus. The experiment in a line: Toxicity in Wistar rat streptozotocin-nicotinamide-induced diabetic model assessed as diarrhea at 1 to 10 mg/kg, po. The arrangement: dose 1-10 mg/kg, route oral. The format is organism-based. The settings on record: in vivo.
The test system of series [10] is Rattus norvegicus. The experiment in a line: Toxicity in Wistar rat assessed as overnight urinary glucose excretion at 10 mg/kg, po. The settings on record: in vivo. More on the design: dose 10 mg/kg, route oral. The format is organism-based, Urine. The essentials: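 Male Wistar rats (8 weeks) in metabolic cages, fasted 08:00 to next morning. At 16:00 they received 10 mg/kg orally in 0.5% CMC or vehicle, and urine was collected until 08:00. Urine glucose by glucose oxidase; n = 5; F-test then Student's t or Welch's test versus vehicle.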

Take `Cc1ccc(Cc2c(O[C@@H]3O[C@H](CO)[C@@H](O)[C@H](O)[C@H]3O)n[nH]c2C(C)C)c(C)c1`: the concentration for half-maximal inhibition (IC50) came out at 6.01 µM in [1], 0.067 µM in [2] and 4.65 µM in series [3]. Further, in series [4], the remaining at 0.5 h, 50 µM came out at 91%. In addition, in series [5], the remaining at 1 h, 50 µM turned out to be 67%. Further, the concentration in solution in [6] (solubility) came to 3700 µg/mL (≈ 9.1 mM). In addition, the Activity result in the series with Rattus norvegicus [7] was “Dose-dependent effect”; in the series with Rattus norvegicus [8], “Non-toxic”; in the series with Rattus norvegicus [9] it was “Non-toxic”; in the series with Rattus norvegicus [10] it was 0.8 mg.
